# Results of several laboratories.
# Compare with care: the assays were run in different laboratories.
# Sample: plasma
SMILES,host,route,dose,setting,Cmax
COc1ccc(C(O)COc2ccc(-c3csc(-c4ccc(OCC(O)c5ccc(OC)c(OC)c5)cc4)n3)cc2)cc1OC (centres unmarked),C57BL/6 mouse,oral,30 mg/kg,,5980 ng/mL
COc1ccc([C@@]23Oc4cc(OC)cc(OC)c4[C@]2(O)[C@H](O)[C@H](C(=O)N(C)C)[C@H]3c2ccccc2)cc1,mouse,intravenous,5 mg/kg,,~11 µM
Cc1nc(-c2cnc(NC(C)C)n(C)c2=O)ccc1Oc1ccnc(-c2cnn(C)c2)c1,female mouse,oral,7.5 mg/kg,single dose,4450 ng/mL
CS(=O)(=O)CCNCc1ccc(-c2ccc3ncnc(Nc4ccc(OCc5cccc(F)c5)c(Cl)c4)c3c2)o1,nude mouse,oral,50 mg/kg,single dose,6470 ng/mL
CC[C@H](C)[C@@H]1NC(=O)[C@@](C)(NC(=O)[C@H](CCCNC(=N)N)NC(=O)[C@H](CC(C)C)NC(=O)[C@@H](NC(=O)[C@H](CCC(N)=O)NC(=O)[C@H](CC(C)C)NC(C)=O)[C@@H](C)O)CCCC=CCCC[C@@](C)(C(=O)N[C@@H](CC(C)C)C(=O)N[C@@H](Cc2ccc3ccccc3c2)C(N)=O)NC(=O)[C@H](CCCNC(=N)N)NC(=O)[C@H](CCC(N)=O)NC1=O,male BALB/c mouse,intravenous,15 mg/kg,,102 µM
CC(C)(C)c1ccc(O)c(CN(Cc2cc(C(C)(C)C)ccc2O)C2CCC(NC(N)=O)CC2)c1 (centres unmarked),male C57BL/6 mouse,oral,10 mg/kg,single dose,1020 ng/mL
C=CC(=O)N1CC2CC(n3nc(-c4ccc(C(=O)Nc5ccccn5)cc4)c4c(N)ncnc43)CC2C1 (centres unmarked),SCID mouse,oral,0.2 mg/kg,,10.5 ng/mL
CN1CCC[C@H](CN2c3ccccc3Sc3ccccc32)C1.O=C(O)CCC(=O)O,mouse,oral,64 mg/kg,single dose,1540 ng/mL
